Results taken from ChEMBL document CHEMBL1131328 (J Med Chem, 1998).

How the values were obtained:
Rattus norvegicus [1] = experiment: Percent decrease in serum cholesterol relative to OVX controls, at 0.01 mg/Kg compound dose; type: functional
In short: (§1)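 Ovariectomized rats were dosed daily for 4 days, and serum cholesterol was measured. Values are mean percent decrease relative to OVX controls ± SEM, n ≥ 5 per group, with significance at p ≤ 0.05. ED50 is the dose reducing serum cholesterol by 50% relative to OVX controls.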

[2] = target: T1, Estrogen receptor (Rattus norvegicus) (UniProt P06211+Q62986)
Rattus norvegicus [3] = experiment: Minimally effective dose(MED) (mg/kg body weight) at which a significant increase in EPO activity was observed in rats; type: functional; conditions: read-out: MED
In short: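 Uterine eosinophil peroxidase (EPO) activity was measured in the 4-day ovariectomized rat assay. […] Activity at the MED is given as Vmax ± standard error.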

Rattus norvegicus [4] = organism: Rattus norvegicus; experiment: Dose required to reduce serum cholesterol by 50% relative to ovariectomized (OVX) controls; type: functional; in short: as §1
MCF7 [5] = experiment: Inhibition of estrogen-stimulated MCF-7 cell proliferation; type: functional, cell-based; conditions: Homo sapiens
In short: (§2)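 MCF-7 breast tumor cells were stimulated to proliferate with 10⁻¹¹ M 17β-estradiol, with test compound added to measure inhibition of that proliferation. IC50 was derived from the inhibition.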

Rattus norvegicus [6] = experiment: Percent decrease in serum cholesterol relative to OVX controls, at 1.0 mg/Kg compound dose; type: functional; in short: as §1
[7] = target: T1, Estrogen receptor (Rattus norvegicus); experiment: Minimally effective dose(MED) (mg/kg body weight) at which a statistically significant (p<= 0.05) increase in uterine weight/body weight was observed.; type: functional, organism-based
In short: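 A 4-day ovariectomized rat assay with daily dosing. Uterine weight/body weight was compared with OVX controls. The MED is the lowest dose (mg/kg) giving a significant increase (p ≤ 0.05). Activity at the MED is given as percent increase over OVX controls ± standard error.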

MCF7 [8] = experiment: Inhibition of estrogen-stimulated MCF-7 cell proliferation; not active; type: functional, cell-based, Homo sapiens; in short: as §2

| SMILES | MED [2] | IC50 (MCF7 [5]) | IC50 (MCF7 [8]) | Decrease (Rattus norvegicus [1]) | minimal effective dose (Rattus norvegicus [3]) | ED50 (Rattus norvegicus [4]) | Decrease (Rattus norvegicus [6]) | MED [7] |
| --- | --- | --- | --- | --- | --- | --- | --- | --- |
| c1ccc2c(c1)OC(c1ccc(OCCN3CCCCC3)cc1)c1c-2sc2ccccc12 (configuration not stated) | 0.1 mg/kg | 80 nM | – | 39.8% | > 10 mg/kg | 0.7 mg/kg | – | – |
| Oc1ccc2c(c1)OC(c1ccc(OCCN3CCCCC3)cc1)c1c-2sc2ccccc12 (configuration not stated) | > 10 mg/kg | 20 nM | – | 46.5% | > 10 mg/kg | 0.5 mg/kg | 53.7% | – |
| COc1ccc2c(c1)OC(c1ccc(OCCN3CCCCC3)cc1)c1c-2sc2cc(OC)ccc12 (configuration not stated) | – | 100 nM | – | – | – | – | – | – |
| CC/C(=C(\c1ccccc1)c1ccc(OCCN(C)C)cc1)c1ccccc1 [TAMOXIFEN] | – | – | – | 39.2% | 0.1 mg/kg | 0.2 mg/kg | 71.1% | – |
| O=C1CCCN1CCOc1ccc(C2Oc3cc(O)ccc3-c3sc4cc(O)ccc4c32)cc1 (configuration not stated) | 3 mg/kg | 9 nM | – | -15.2% | > 3 mg/kg | – | 4.4% | – |
| C#C[C@]1(O)CC[C@H]2[C@@H]3CCc4cc(O)ccc4[C@H]3CC[C@@]21C [ETHINYL ESTRADIOL] | – | – | Not Active | 57.1% | 0.1 mg/kg | 0.005 mg/kg | – | – |
| CCN(CC)CCOc1ccc(C2Oc3cc(O)ccc3-c3sc4cc(O)ccc4c32)cc1 (configuration not stated) | 0.1 mg/kg | 8 nM | – | 20.6% | 0.1 mg/kg | > 10 mg/kg | 38.7% | – |
| Oc1ccc2c(c1)OC(c1ccc(OCCN3CCOCC3)cc1)c1c-2sc2cc(O)ccc12 (configuration not stated) | 1 mg/kg | 6 nM | – | -48.7% | 1 mg/kg | > 10 mg/kg | 14.3% | – |

Continued by falling IC50 (MCF7 [5]), values first:

| MED [2] | IC50 (MCF7 [5]) | IC50 (MCF7 [8]) | SMILES | Decrease (Rattus norvegicus [1]) | minimal effective dose (Rattus norvegicus [3]) | ED50 (Rattus norvegicus [4]) | Decrease (Rattus norvegicus [6]) | MED [7] |
| --- | --- | --- | --- | --- | --- | --- | --- | --- |
| > 10 mg/kg | 6 nM | – | Oc1ccc2c3c(sc2c1)-c1ccccc1OC3c1ccc(OCCN2CCCCC2)cc1 (configuration not stated) | 25.4% | > 10 mg/kg | 1 mg/kg | 51.5% | – |
| 0.1 mg/kg | 2 nM | – | CN(C)CCOc1ccc(C2Oc3cc(O)ccc3-c3sc4cc(O)ccc4c32)cc1 (configuration not stated) | 40.1% | 0.1 mg/kg | 0.5 mg/kg | 54.7% | – |
| > 10 mg/kg | 0.7 nM | – | Oc1ccc2c(c1)OC(c1ccc(OCCN3CCCCC3)cc1)c1c-2oc2cc(O)ccc12 (configuration not stated) | 17.4% | > 10 mg/kg | > 10 mg/kg | – | – |
| 0.1 mg/kg | 0.6 nM | – | Oc1ccc2c(c1)OC(c1ccc(OCCN3CCCC3)cc1)c1c-2sc2cc(O)ccc12 (configuration not stated) | 38.5% | > 1 mg/kg | 0.2 mg/kg | 68% | – |
| – | 0.4 nM | – | Oc1ccc2c(c1)OC(c1ccc(OCCN3CCCCC3)cc1)c1c-2ccc2cc(O)ccc12 (configuration not stated) | 57.2% | > 10 mg/kg | 0.02 mg/kg | 65.7% | > 10 mg/kg |
| > 10 mg/kg | 0.2 nM | – | Oc1ccc2c(c1)OC(c1ccc(OCCN3CCCCC3)cc1)c1c-2sc2cc(O)ccc12 (configuration not stated) | 62.2% | > 10 mg/kg | 0.15 mg/kg | 47.6% | – |
